According to paper PMC13252795 (International journal for parasitology, 2017):
pEC50: −log10 of the molar value.

Key:
[1] = molecular target: recombinant BbCDPK1 (rBbCDPK1) (Besnoitia besnoiti, UniProt A0A290U7L2); assay: BbCDPK1 enzymatic activity inhibition, Kinase-Glo luciferase assay; type: biochemical
Marc-145 cells = assay: Mammalian cell toxicity, XTT cell viability assay; type: cell-based; conditions: uninfected Marc-145 cells, 5 μM, 72 h
Procedure, shortened: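 Exponential-phase Marc-145 cells were seeded at 2 × 10^5 cells/mL together with test compound dissolved in DMSO, in quadruplicate, and grown 72 h at 37 °C in humidified 5% CO2. XTT reagent was then added for 4 h, and […]. Percent growth inhibition was calculated relative to the DMSO vehicle.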

[2] = tested on: B. besnoiti tachyzoites (Bb-Spain1) in Marc-145 cells; assay: Short term dose-response assays, EC50 and EC99 determination by qPCR; type: cell-based, Besnoitia besnoiti
[3] = tested on: B. besnoiti tachyzoites (Bb-Spain1) in HFF cells; assay: Transmission electron microscopy of B. besnoiti-infected HFF treated with BKIs; type: cell-based, Besnoitia besnoiti; conditions: 5 μM, HFF cells, 4, 6 and 8 days; listed as BKI-1294
[4] = cattle; ref Huang et al., 2015; Schaefer et al., 2016; Hulverson et al., 2017; cited from earlier work

## CCOc1ccc2cc(-c3nn(CC4CCN(C)CC4)c4ncnc(N)c34)ccc2c1 [Compound 1294]
[1]
  IC50 values against BbCDPK1 (in words): lower nanomolar range
Marc-145 cells
  Percentage of cytotoxicity compared to DMSO-treated negative control: 5.2%
[2]; BKI added at 0 hpi, 3-day proliferation assay, qPCR, Marc-145 cells
  EC99 (B. besnoiti): 2.38 µM
[2]; Besnoitia besnoiti, MARC145, 72 h, read-out: EC50 (B. besnoiti)
  pEC50: 7.35
[3]
  Effect on ultrastructure of tachyzoites (TEM): formed multinucleated complexes
[4]
  Plasma levels achieved: up to 5 μM
